According to ChEMBL document CHEMBL4014339, “Discovery of 1,4-Benzodiazepine-2,5-dione (BZD) Derivatives as Dual Nucleotide Binding Oligomerization Domain Containing 1/2 (NOD1/NOD2) Antagonists Sensitizing Paclitaxel (PTX) To Suppress Lewis Lung Carcinoma (LLC) Growth in Vivo” (J Med Chem, 2017):
Activity calls are given as the source filed them. No cut-off for these calls is given here.

Tests used:
[1] = target: T1, Nucleotide-binding oligomerization domain-containing protein 1 (Homo sapiens) (UniProt Q9Y239); test: Inhibition of NOD1 in human THP1 cells assessed as suppression of C12-iE-DAP-stimulated JNK phosphorylation at 1 to 10 uM preincubated for 1 hr followed by C12-iE-DAP stimulation after 45 mins by Western blot analysis; type: cell-based
T1 sequence (whole entry): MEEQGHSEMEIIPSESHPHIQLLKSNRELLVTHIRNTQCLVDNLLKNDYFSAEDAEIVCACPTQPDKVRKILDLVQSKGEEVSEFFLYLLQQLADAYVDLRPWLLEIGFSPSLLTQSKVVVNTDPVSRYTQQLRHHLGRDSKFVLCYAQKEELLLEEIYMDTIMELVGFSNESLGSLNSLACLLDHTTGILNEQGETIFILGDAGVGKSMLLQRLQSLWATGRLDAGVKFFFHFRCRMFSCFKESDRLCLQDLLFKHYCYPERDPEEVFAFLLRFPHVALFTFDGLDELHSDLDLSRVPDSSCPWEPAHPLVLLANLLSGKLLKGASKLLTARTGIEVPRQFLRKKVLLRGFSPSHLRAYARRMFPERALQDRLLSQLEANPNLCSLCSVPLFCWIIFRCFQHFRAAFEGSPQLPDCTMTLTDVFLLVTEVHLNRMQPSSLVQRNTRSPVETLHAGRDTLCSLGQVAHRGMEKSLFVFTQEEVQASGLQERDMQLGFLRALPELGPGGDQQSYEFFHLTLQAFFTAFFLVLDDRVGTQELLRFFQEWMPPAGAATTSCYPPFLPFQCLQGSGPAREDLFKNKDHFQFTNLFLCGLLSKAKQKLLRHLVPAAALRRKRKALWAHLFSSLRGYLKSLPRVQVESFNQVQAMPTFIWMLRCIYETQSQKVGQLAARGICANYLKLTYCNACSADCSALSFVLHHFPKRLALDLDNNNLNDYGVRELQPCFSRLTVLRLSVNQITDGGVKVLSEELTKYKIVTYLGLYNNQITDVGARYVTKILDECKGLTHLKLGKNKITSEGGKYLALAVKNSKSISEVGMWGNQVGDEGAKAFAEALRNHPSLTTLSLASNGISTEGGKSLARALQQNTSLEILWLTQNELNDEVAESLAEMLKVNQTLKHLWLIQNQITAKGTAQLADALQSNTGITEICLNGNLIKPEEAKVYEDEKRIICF
Method in brief: (§1)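 PMA (20 ng/mL, 48 h)-differentiated THP1 macrophages rested 24 h in PMA-free medium, serum-starved (0.1% FBS) overnight, pretreated 1 h with compound, stimulated 45 min with C12-iE-DAP 50 ng/mL. Lysates run on 8% SDS-PAGE, immunoblotted for phospho and total RIP2, p38, JNK, ERK and IκBα.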

[2] = target: T1, Nucleotide-binding oligomerization domain-containing protein 1 (Homo sapiens); test: Antagonist activity at human NOD1 expressed in HEK-Blue cells assessed as inhibition of C12-iE-DAP-stimulated cell activation at 10 uM preincubated for 3 hrs followed by C12-iE-DAP addition measured after 20 hrs by SEAP reporter gene assay; type: cell-based
Method in brief: (§2)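 HEK-Blue hNOD1 or hNOD2 cells preincubated with compound 3 h, then stimulated 20 h with C12-iE-DAP 50 ng/mL (NOD1) or MDP 100 ng/mL (NOD2); SEAP in supernatant quantified. Primary screen at 10 μM, hits repeated in triplicate; IC50 from dose-response, mean ± SD (n = 3), only for compounds reaching ≥50% inhibition at the screening concentration.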

[3] = target: T2, Nucleotide-binding oligomerization domain-containing protein 2 (Homo sapiens, UniProt Q9HC29); test: Antagonist activity at human NOD2 expressed in HEK-Blue cells assessed as inhibition of MDP-stimulated cell activation at 10 uM preincubated for 3 hrs followed by MDP addition measured after 20 hrs by SEAP reporter gene assay; type: cell-based; method in brief: as §2
[4] = target: Toll-like receptor 4 (Homo sapiens) (UniProt O00206); test: Inhibition of human TLR4 expressed in HEK-Blue cells assessed as reduction in LPS-EK-stimulated SEAP release preincubated for 3 hrs followed by LPS-EK addition measured after 20 hrs by spectrophotometric analysis; type: cell-based
[5] = target: T1, Nucleotide-binding oligomerization domain-containing protein 1 (Homo sapiens); test: Inhibition of NOD1 in human THP1 cells assessed as suppression of C12-iE-DAP-stimulated RIP2 phosphorylation at 1 to 10 uM preincubated for 1 hr followed by C12-iE-DAP stimulation after 45 mins by Western blot analysis; type: cell-based; method in brief: as §1
[6] = target: T2, Nucleotide-binding oligomerization domain-containing protein 2; test: Inhibition of human NOD2 expressed in HEK293 cells assessed as suppression of MDP-stimulated JNK phosphorylation preincubated for 1 hr followed by MDP stimulation measured after 1 hr by Western blot analysis
[7] = target: T1, Nucleotide-binding oligomerization domain-containing protein 1 (Homo sapiens); test: Inhibition of NOD1 in human PBMC-derived macrophages assessed as reduction in C12-iE-DAP-stimulated ERK phosphorylation at 1 to 10 uM preincubated for 1 hr followed by C12-iE-DAP stimulation for 45 mins by Western blot analysis
[8] = target: T1, Nucleotide-binding oligomerization domain-containing protein 1 (Homo sapiens); test: Inhibition of NOD1 in human PBMC-derived macrophages assessed as reduction in C12-iE-DAP-stimulated TNFalpha mRNA expression preincubated for 1 hr followed by C12-iE-DAP stimulation for 90 mins by RT-qPCR analysis
Method in brief: (§3)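 Human CD14+ monocytes from donor PBMC, differentiated 7 days with M-CSF 20 ng/mL to macrophages; 1.0 × 10^6 cells pretreated 1 h with compound (final 0.1% DMSO), then C12-iE-DAP 500 ng/mL or MDP 5 μg/mL for 90 min. IL-6/TNF-α mRNA by qRT-PCR, normalized to GAPDH; stimulated response set to 100%.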

[9] = target: T2, Nucleotide-binding oligomerization domain-containing protein 2; test: Inhibition of human NOD2 expressed in HEK293 cells assessed as reduction in MDP-stimulated IL8 secretion preincubated with compound followed by MDP stimulation measured after 24 hrs by ELISA; type: cell-based
[10] = target: T3, Nucleotide-binding oligomerization domain-containing protein 1 (Homo sapiens, UniProt Q9Y239); test: Antagonist activity at human NOD1 expressed in HEK-blue cells assessed as inhibition of C12-iE-DAP-stimulated cell activation preincubated for 3 hrs followed by C12-iE-DAP addition measured after 20 hrs by SEAP reporter gene assay; type: cell-based; method in brief: as §2
T3 sequence (Q9Y239 whole entry): T1 sequence (whole entry)

[11] = target: T1, Nucleotide-binding oligomerization domain-containing protein 1 (Homo sapiens); test: Inhibition of NOD1 in human PBMC-derived macrophages assessed as reduction in C12-iE-DAP-stimulated JNK phosphorylation at 1 to 10 uM preincubated for 1 hr followed by C12-iE-DAP stimulation for 45 mins by Western blot analysis
[12] = target: T2, Nucleotide-binding oligomerization domain-containing protein 2; test: Inhibition of NOD2 in human PBMC-derived macrophages assessed as reduction in MDP-stimulated TNFalpha mRNA expression preincubated for 1 hr followed by MDP stimulation for 90 mins by RT-qPCR analysis; method in brief: as §3
[13] = target: Tumor necrosis factor (Homo sapiens) (UniProt P01375); test: Inhibition of recombinant human TNFalpha expressed in HEK-Blue cells assessed as reduction in SEAP release preincubated for 3 hrs measured after 20 hrs by spectrophotometric analysis; type: cell-based
[14] = target: T1, Nucleotide-binding oligomerization domain-containing protein 1 (Homo sapiens); test: Inhibition of human NOD1 expressed in HEK293 cells assessed as reduction in C12-iE-DAP-stimulated IL8 secretion preincubated with compound followed by C12-iE-DAP stimulation measured after 24 hrs by ELISA; type: cell-based

T2 sequence (Q9HC29 whole entry, the tested form may be a part): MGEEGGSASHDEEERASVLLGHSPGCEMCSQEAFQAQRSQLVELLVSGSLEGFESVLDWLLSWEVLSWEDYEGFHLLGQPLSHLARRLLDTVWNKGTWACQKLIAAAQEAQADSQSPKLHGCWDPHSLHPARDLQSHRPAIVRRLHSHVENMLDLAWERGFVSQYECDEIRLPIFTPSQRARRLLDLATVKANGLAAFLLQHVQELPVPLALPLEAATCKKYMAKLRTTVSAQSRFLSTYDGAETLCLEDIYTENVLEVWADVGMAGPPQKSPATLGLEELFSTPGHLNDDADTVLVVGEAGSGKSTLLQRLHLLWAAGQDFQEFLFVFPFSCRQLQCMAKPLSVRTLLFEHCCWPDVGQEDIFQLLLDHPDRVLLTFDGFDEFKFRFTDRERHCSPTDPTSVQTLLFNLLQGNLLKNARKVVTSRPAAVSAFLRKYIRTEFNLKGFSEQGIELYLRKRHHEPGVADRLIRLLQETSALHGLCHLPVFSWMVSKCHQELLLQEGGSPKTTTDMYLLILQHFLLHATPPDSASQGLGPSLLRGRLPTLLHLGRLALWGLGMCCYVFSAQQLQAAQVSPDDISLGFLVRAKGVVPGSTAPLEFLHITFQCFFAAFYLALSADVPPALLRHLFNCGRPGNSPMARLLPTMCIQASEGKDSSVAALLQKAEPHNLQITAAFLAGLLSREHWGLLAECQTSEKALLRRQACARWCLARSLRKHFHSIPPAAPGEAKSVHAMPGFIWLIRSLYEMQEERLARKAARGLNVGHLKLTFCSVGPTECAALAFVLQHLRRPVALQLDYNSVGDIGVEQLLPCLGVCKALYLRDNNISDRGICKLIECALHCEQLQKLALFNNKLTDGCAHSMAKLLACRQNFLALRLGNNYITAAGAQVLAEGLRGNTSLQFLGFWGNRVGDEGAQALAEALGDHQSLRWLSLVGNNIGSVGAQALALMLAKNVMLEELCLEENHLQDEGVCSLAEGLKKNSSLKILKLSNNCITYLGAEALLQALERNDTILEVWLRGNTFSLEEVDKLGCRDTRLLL
Sequence of Tumor necrosis factor (Homo sapiens) (P01375 whole entry, the tested form may be a part): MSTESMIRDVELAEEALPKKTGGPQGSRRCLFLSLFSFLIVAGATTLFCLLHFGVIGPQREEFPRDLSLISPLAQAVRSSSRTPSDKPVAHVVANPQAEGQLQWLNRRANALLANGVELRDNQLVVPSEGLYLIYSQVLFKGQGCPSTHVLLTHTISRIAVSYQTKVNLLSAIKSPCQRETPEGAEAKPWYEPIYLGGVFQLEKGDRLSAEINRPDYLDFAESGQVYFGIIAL
Sequence of Toll-like receptor 4 (Homo sapiens) (O00206 whole entry, the tested form may be a part): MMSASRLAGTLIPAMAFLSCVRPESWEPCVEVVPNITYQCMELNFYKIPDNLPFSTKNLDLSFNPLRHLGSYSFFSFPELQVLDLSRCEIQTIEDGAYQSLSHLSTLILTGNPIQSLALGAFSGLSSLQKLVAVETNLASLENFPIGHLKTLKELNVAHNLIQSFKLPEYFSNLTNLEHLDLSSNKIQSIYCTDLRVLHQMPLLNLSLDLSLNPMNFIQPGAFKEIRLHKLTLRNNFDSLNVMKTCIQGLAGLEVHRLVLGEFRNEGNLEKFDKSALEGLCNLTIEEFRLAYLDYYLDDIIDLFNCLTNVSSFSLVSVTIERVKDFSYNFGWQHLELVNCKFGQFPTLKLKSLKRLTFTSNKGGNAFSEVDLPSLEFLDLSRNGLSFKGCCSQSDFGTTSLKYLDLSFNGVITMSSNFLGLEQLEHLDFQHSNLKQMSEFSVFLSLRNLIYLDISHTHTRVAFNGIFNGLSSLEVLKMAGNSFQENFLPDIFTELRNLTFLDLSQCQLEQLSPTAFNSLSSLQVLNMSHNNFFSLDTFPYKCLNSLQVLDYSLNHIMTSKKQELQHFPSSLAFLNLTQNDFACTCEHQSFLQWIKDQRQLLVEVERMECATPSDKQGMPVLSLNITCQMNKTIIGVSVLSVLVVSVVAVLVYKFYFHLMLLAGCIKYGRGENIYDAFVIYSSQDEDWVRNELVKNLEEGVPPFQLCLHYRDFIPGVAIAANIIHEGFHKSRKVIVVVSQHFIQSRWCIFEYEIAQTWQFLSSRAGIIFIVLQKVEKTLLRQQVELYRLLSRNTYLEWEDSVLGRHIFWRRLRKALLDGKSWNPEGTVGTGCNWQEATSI

Question: What does the source list for `CCCNC(=O)CC[C@H]1NC(=O)c2cc(Oc3cccc(N(C)C)c3)c(NC(=O)COCc3ccccc3)cc2NC1=O`?
Answer: inhibition [1]: Active; inhibition [2]: 86.2%; inhibition [3]: 80.4%; inhibition [4]: inactive; inhibition [5]: Active; inhibition [6]: Dose-dependent effect; inhibition [7]: Active; inhibition [8]: Dose-dependent effect; inhibition [9]: Dose-dependent effect; IC50 [10]: 2.36 µM; inhibition [11]: Active; inhibition [12]: Dose-dependent effect; inhibition [13]: inactive; inhibition [14]: Dose-dependent effect
